Measured values taken from ChEMBL document CHEMBL1152541, “Staurosporine tethered peptide ligands that target cAMP-dependent protein kinase (PKA): optimization and selectivity profiling” (Bioorg Med Chem, 2009).
Blank lines part the entries; values can stand above or below the compound they belong to. *1 amine or outer side, *2 acyl side, *3 side chain or, on linkers, in order; H or OH if unused. Where a SMILES comes first, the peptide text is derived from it. Bridges are numbered along the chain shown (N, C = ends). [ ]: non-standard residue; d: D form. The star is where a group is joined. Staurosporine = CO[C@@H]1[C@H](N(C)*)C[C@H]2O[C@]1(C)n1c3ccccc3c3c4c(c5c6ccccc6n2c5c31)C(=O)NC4; Suc = O=C(CCC(=O)[*:2])[*:1]; Dap = NC[C@H](N)C(=O)O; βAla = NCCC(=O)O

Tests used:
[1] = target: Casein kinase I isoform delta (Homo sapiens) (UniProt P48730); assay: Binding affinity to human CSNK1D at 500 nM by cell-based competition binding assay relative to control in presence of DTT
How it was run: (§1)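 Commercial (Ambit) competitive kinase-binding panel of 90 kinases measured the binding profile. Run under reducing conditions of 7.5 mM DTT. Binding is expressed relative to control.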

[2] = target: Receptor tyrosine-protein kinase erbB-4 (Homo sapiens) (UniProt Q15303); assay: Binding affinity to human ERBB4 at 500 nM by cell-based competition binding assay relative to control in presence of DTT; how it was run: as §1
[3] = target: RAF proto-oncogene serine/threonine-protein kinase (Homo sapiens) (UniProt P04049); assay: Binding affinity to human RAF1 at 500 nM by cell-based competition binding assay relative to control in presence of DTT
[4] = target: T1, Testis-specific serine/threonine-protein kinase 1 (Homo sapiens) (UniProt Q9BXA7); assay: Binding affinity to human TSSK1 at 500 nM by cell-based competition binding assay relative to control in presence of DTT
T1 sequence (whole entry): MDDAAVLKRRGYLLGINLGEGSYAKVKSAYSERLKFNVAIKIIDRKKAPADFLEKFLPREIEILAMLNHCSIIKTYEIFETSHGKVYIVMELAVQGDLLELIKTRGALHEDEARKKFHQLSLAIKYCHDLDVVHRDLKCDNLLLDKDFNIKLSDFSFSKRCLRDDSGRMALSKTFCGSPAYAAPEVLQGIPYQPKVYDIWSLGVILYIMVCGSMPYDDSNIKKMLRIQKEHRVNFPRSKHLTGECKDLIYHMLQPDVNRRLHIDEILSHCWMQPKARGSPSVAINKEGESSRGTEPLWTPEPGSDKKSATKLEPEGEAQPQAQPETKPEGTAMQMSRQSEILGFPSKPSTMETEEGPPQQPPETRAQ

[5] = target: Aurora kinase B (Homo sapiens) (UniProt Q96GD4); assay: Binding affinity to human aurora kinase B at 500 nM by cell-based competition binding assay relative to control in presence of DTT
[6] = target: Cyclin-dependent kinase 3 (Homo sapiens) (UniProt Q00526); assay: Binding affinity to human CDK3 at 500 nM by cell-based competition binding assay relative to control in presence of DTT
How it was run: (§2)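 Kinase binding profiling ran on a commercial (Ambit) competitive binding screen against a panel of 90 kinases. The screen used reducing conditions with 7.5 mM DTT. To withstand the DTT, the bivalent ligand was tested as its amide isostere, with the disulfide replaced. A staurosporine derivative carrying a 3 β-alanine linker was run as the reference compound.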

[7] = target: Cyclin-dependent kinase 9 (Homo sapiens) (UniProt P50750); assay: Binding affinity to human CDK9 at 500 nM by cell-based competition binding assay relative to control in presence of DTT; how it was run: as §1
[8] = target: cAMP-dependent protein kinase catalytic subunit alpha (Homo sapiens) (UniProt P17612); assay: Binding affinity to human PKACalpha at 500 nM by cell-based competition binding assay relative to control in presence of DTT
[9] = test system: Epidermal growth factor receptor (Homo sapiens), P00533 [L858R]; assay: Binding affinity to human EGFR L858R mutant at 200 nM by cell-based competition binding assay relative to control in presence of DTT; how it was run: as §1
[10] = target: T2, Bone morphogenetic protein receptor type-2 (Homo sapiens) (UniProt Q13873); assay: Binding affinity to human BMPR2 at 200 nM by cell-based competition binding assay relative to control in presence of DTT; how it was run: as §2
T2 sequence (whole entry): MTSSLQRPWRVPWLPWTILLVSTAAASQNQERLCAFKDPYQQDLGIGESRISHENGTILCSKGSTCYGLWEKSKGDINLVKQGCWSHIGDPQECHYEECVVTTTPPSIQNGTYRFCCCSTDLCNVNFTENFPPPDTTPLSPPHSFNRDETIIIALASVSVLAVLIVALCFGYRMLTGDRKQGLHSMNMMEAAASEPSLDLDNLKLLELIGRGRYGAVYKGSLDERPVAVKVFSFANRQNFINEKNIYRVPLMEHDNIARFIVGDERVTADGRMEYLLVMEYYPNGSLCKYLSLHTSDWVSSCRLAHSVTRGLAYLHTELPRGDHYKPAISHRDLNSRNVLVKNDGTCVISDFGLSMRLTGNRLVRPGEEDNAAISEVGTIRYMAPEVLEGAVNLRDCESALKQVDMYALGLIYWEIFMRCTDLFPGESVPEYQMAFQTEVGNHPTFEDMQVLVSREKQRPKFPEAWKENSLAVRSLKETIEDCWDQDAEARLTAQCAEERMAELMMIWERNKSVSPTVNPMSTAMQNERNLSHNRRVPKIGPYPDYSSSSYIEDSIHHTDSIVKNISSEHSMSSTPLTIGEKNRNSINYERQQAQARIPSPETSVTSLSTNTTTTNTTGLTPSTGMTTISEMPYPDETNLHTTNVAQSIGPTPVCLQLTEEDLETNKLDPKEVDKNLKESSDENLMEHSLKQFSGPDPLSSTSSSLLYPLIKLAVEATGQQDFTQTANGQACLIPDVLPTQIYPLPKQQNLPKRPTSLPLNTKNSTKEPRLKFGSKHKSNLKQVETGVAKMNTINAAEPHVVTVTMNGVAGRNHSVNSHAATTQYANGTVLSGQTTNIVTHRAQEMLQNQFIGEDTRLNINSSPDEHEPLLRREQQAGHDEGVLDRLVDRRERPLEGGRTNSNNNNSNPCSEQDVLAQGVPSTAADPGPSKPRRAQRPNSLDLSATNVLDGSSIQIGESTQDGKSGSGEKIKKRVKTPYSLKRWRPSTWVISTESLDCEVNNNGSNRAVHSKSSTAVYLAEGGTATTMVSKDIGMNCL

[11] = target: Tyrosine-protein kinase BTK (Homo sapiens) (UniProt Q06187); assay: Binding affinity to human BTK at 200 nM by cell-based competition binding assay relative to control in presence of DTT; how it was run: as §2
[12] = target: Dual specificity mitogen-activated protein kinase kinase 2 (Homo sapiens) (UniProt P36507); assay: Binding affinity to human MEK2 at 50 nM by cell-based competition binding assay relative to control in presence of DTT
[13] = target: Mitogen-activated protein kinase 11 (Homo sapiens) (UniProt Q15759); assay: Binding affinity to human p38beta at 50 nM by cell-based competition binding assay relative to control in presence of DTT
[14] = target: Phosphatidylinositol 4,5-bisphosphate 3-kinase catalytic subunit alpha isoform (Homo sapiens) (UniProt P42336); assay: Binding affinity to human PIK3Calpha at 50 nM by cell-based competition binding assay relative to control in presence of DTT
[15] = target: Proto-oncogene tyrosine-protein kinase Src (Homo sapiens) (UniProt P12931); assay: Binding affinity to human SRC at 50 nM by cell-based competition binding assay relative to control in presence of DTT
Proto-oncogene tyrosine-protein kinase Src (Homo sapiens), sequence (P12931 2-536 limits assumed): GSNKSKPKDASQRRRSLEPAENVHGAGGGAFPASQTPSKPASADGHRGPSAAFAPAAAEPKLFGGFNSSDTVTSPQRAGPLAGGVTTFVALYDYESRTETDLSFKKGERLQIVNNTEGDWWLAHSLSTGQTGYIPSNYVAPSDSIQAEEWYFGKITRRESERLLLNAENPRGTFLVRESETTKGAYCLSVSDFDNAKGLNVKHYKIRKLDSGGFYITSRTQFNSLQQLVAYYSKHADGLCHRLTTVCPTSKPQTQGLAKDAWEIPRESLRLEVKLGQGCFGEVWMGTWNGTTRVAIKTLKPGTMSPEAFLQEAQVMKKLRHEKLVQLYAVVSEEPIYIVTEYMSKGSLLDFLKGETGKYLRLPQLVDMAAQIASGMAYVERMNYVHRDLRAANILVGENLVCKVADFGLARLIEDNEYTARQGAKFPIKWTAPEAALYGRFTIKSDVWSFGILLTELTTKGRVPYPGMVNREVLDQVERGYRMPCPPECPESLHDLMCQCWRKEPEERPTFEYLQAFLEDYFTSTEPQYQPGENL

Mitogen-activated protein kinase 11 (Homo sapiens), sequence (Q15759 whole entry, canonical isoform): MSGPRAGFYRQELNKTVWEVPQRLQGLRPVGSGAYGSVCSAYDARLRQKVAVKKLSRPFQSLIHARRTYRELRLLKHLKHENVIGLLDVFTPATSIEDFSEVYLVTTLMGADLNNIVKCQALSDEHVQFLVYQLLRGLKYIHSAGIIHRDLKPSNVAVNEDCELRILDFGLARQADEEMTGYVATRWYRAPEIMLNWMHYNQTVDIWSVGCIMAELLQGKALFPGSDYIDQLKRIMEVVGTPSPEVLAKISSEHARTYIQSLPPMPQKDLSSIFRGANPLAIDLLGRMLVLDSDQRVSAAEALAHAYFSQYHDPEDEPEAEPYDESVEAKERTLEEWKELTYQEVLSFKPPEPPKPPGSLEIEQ
Phosphatidylinositol 4,5-bisphosphate 3-kinase catalytic subunit alpha isoform (Homo sapiens), sequence (P42336 whole entry, canonical isoform): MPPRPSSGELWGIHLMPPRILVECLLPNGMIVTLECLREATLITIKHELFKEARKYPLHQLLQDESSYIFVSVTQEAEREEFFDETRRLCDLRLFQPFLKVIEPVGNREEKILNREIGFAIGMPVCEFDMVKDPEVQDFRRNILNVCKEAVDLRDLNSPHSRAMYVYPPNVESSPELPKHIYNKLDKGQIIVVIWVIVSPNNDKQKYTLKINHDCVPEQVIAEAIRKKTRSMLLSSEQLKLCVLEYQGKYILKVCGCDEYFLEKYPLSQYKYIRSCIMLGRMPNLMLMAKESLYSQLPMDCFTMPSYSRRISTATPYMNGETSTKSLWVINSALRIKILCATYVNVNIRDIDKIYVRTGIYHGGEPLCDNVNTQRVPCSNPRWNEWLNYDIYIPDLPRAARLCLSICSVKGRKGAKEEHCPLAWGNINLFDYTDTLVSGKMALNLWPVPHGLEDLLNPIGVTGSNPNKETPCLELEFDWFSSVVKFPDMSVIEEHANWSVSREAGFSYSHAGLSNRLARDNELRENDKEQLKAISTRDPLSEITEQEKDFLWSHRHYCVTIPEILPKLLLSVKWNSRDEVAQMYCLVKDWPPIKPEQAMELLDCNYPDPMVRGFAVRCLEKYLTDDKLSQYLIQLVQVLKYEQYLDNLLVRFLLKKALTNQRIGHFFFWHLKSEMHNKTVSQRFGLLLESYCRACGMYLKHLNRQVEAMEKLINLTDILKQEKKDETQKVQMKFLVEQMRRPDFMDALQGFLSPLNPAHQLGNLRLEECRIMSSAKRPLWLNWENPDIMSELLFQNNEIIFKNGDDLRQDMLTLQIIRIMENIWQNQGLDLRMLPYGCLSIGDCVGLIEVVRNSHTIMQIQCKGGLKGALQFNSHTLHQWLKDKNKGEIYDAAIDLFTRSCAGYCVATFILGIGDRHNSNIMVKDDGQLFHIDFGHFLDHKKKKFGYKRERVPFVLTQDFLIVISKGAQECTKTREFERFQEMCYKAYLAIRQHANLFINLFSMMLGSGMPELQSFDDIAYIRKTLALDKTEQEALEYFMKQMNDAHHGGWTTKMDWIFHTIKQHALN
Cyclin-dependent kinase 3 (Homo sapiens), sequence (Q00526 whole entry, looked up): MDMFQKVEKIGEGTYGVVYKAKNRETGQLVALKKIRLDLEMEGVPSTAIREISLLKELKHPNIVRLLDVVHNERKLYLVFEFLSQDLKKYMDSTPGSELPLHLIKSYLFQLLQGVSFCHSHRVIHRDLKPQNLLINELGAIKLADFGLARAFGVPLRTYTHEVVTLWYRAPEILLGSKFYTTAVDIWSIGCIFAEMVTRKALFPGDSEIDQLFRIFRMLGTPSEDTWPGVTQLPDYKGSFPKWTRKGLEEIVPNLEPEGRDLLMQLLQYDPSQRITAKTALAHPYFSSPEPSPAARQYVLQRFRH
RAF proto-oncogene serine/threonine-protein kinase (Homo sapiens), sequence (P04049 whole entry): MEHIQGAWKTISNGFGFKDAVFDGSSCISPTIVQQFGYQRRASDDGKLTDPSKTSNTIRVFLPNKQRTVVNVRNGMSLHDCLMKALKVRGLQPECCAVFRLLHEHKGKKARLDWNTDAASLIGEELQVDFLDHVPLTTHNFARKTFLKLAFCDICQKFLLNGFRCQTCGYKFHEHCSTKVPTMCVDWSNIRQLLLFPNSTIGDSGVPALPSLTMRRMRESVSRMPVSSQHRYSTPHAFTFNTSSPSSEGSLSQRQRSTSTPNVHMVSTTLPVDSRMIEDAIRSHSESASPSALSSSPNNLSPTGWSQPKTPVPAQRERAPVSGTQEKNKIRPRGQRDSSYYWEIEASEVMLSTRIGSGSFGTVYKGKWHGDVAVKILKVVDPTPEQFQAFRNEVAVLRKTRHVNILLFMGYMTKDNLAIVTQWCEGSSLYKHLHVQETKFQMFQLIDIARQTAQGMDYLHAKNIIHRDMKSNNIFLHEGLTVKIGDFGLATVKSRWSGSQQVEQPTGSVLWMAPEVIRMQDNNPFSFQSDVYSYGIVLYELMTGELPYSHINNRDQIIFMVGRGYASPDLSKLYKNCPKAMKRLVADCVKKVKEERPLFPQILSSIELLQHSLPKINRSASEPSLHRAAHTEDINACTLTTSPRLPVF
Aurora kinase B (Homo sapiens), sequence (Q96GD4 whole entry): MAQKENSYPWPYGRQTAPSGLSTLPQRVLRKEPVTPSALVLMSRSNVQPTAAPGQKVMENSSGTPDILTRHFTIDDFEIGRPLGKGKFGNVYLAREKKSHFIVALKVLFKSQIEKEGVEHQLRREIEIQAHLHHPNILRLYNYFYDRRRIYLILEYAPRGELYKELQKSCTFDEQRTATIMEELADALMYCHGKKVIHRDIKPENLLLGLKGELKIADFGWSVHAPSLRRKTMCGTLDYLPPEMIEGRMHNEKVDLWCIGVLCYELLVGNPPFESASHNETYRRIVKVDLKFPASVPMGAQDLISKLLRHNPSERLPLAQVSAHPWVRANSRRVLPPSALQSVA
Casein kinase I isoform delta (Homo sapiens), sequence (P48730 whole entry, looked up, canonical isoform): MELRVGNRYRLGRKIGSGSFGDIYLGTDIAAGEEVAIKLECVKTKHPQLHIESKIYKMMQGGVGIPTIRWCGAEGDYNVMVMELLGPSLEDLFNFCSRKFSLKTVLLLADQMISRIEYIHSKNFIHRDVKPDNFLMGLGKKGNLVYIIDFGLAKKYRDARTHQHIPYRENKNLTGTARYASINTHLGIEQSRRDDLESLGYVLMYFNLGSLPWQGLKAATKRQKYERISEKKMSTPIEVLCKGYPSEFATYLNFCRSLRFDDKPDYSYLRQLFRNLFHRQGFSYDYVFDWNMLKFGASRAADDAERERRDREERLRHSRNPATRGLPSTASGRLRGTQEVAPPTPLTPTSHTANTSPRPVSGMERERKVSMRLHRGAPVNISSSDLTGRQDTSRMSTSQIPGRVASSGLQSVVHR
Dual specificity mitogen-activated protein kinase kinase 2 (Homo sapiens), sequence (P36507 whole entry): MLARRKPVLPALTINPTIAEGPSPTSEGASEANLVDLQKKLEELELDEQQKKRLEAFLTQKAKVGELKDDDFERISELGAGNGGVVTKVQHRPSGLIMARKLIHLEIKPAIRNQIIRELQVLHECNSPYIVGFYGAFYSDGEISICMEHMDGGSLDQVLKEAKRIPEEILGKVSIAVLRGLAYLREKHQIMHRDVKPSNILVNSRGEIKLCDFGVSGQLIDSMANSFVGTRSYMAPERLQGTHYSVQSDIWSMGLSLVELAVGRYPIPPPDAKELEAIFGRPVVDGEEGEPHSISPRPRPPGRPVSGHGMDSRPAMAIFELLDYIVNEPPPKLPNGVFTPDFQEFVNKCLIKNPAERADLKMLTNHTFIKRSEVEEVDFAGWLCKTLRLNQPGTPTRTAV
Tyrosine-protein kinase BTK (Homo sapiens), sequence (Q06187 whole entry): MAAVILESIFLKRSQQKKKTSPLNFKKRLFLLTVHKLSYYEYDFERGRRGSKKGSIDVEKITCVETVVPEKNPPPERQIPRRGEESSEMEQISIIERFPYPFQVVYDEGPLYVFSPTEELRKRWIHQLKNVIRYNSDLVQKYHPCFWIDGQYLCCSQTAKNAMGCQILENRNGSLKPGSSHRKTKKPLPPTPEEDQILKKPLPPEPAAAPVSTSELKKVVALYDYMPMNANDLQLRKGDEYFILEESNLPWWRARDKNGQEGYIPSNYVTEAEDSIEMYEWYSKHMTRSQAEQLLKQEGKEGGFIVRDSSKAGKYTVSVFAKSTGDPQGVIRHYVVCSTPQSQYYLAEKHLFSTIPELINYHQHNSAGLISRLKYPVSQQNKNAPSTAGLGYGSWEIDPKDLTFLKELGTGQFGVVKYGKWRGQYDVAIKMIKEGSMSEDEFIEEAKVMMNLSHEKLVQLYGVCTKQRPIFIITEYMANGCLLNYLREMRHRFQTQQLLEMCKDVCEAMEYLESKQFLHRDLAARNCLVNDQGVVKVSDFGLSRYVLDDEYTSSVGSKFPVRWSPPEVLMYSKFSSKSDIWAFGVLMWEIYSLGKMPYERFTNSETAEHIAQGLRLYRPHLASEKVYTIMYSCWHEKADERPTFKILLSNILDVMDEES

Activity [1]: 89%
Activity [2]: 70%
Activity [3]: 73%
Activity [4]: 2.6%
Activity [5]: 0%
Activity [6]: 87%
Activity [7]: 92%
Activity [8]: 52%
Compound: CO[C@@H]1[C@H](N(C)C(=O)CCC(=O)NCCC(=O)NCCC(=O)NCCC(N)=O)C[C@H]2O[C@]1(C)n1c3ccccc3c3c4c(c5c6ccccc6n2c5c31)C(=O)NC4

Activity [9]: 86%
Activity [10]: 93%
Activity [11]: 62%
Compound: CO[C@@H]1[C@H](N(C)C(=O)CCC(=O)NCCC(=O)NCCC(=O)NCCC(=O)NCCC(=O)NCCC(=O)NCCC(=O)NCCC(=O)N[C@H]2CSSC[C@@H](C(=O)NCC(N)=O)NC(=O)CNC(=O)[C@H](Cc3ccccc3)NC(=O)[C@H](C(C)C)NC(=O)[C@H](CCCNC(=N)N)NC(=O)[C@H](Cc3ccccc3)NC(=O)[C@H](C(C)C)NC2=O)C[C@H]2O[C@]1(C)n1c3ccccc3c3c4c(c5c6ccccc6n2c5c31)C(=O)NC4 ({Staurosporine-Suc-βAla-βAla-βAla-βAla-βAla-βAla-βAla}-CVFRVFGCG-NH2; disulfide 1-8)

Activity [12]: 87%
Activity [13]: 100%
Activity [14]: 100%
Activity [15]: 100%
Compound: CO[C@@H]1[C@H](N(C)C(=O)CCC(=O)NCCC(=O)NCCC(=O)NCCC(=O)NCCC(=O)NCCC(=O)NCCC(=O)NCCC(=O)N[C@H]2CNC(=O)C[C@@H](C(N)=O)NC(=O)CNC(=O)[C@H](Cc3ccccc3)NC(=O)[C@H](C(C)C)NC(=O)[C@H](CCCNC(=N)N)NC(=O)[C@H](Cc3ccccc3)NC(=O)[C@H](C(C)C)NC2=O)C[C@H]2O[C@]1(C)n1c3ccccc3c3c4c(c5c6ccccc6n2c5c31)C(=O)NC4 ({Staurosporine-Suc-βAla-βAla-βAla-βAla-βAla-βAla-βAla}-[Dap]VFRVFGD-NH2; lactam 1-8)
